The values below come from ChEMBL document CHEMBL2046345, “Synthesis of Leubethanol derivatives and evaluation against Mycobacterium tuberculosis” (Bioorg Med Chem, 2012).

≈ marks a conversion by molar mass, not a printed value.

The subject of series [1] is Mycobacterium tuberculosis. Nature of the series: Antimycobacterial activity against Mycobacterium tuberculosis H37Rv ATCC 27294 by MABA method. It is filed as functional. In a few lines:
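M. tuberculosis H37Rv (ATCC 27294), susceptible to all five first-line drugs, in modified Microplate Alamar Blue Assay. Two-fold serial dilutions were made in Middlebrook 7H9-OADC, 100–0.78 µg/mL, with 1:50 bacterial suspension (~6×10⁶ CFU/mL, McFarland 1). Incubation 37 °C, 5% CO₂, 5–7 days, then Alamar Blue plus 10% Tween-80, 24 h. MIC = first blue well, confirmed microscopically. Ethambutol was the reference; triplicate independent experiments.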

Series [2] is described as follows: Cytotoxicity against african green monkey Vero cells after 48 hrs by MTT assay. It is filed as cell-based. The following applies: chlorocebus sabaeus. In a few lines: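 Vero cells grown in RPMI-1640 with 10% FBS, penicillin and streptomycin, 37 °C, 5% CO₂. Exposed to compound 500–0.5 µg/mL for 48 h, then MTT (4 mg/mL in PBS) for 3 h. Formazan dissolved in DMSO, absorbance read at 575 nm. CC50 = concentration inhibiting 50% viability by linear regression; rounded mean of three experiments.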

The nature of series [3]: Selectivity index, ratio of CC50 for african green monkey Vero cells to MIC for Mycobacterium tuberculosis H37Rv ATCC 27294. It is filed as functional. In a few lines:
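SI calculated as CC50 (Vero, MTT, 48 h) divided by MIC against H37Rv (MABA).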

With `Cc1cc(O)c2c(c1)[C@H]([C@@H](C)CCCC(C)C)CC[C@H]2C`, in series [1], it took 30.3 µM (≈ 8.74 µg/mL) to inhibit growth (MIC). In series [2], this compound had a CC50 at 48 h of 192 µM. In addition, the “Selectivity Index” value in series [3] came out at 6.3.
For `Cc1cc(O)c2c(c1)[C@H]([C@@H](C)CCCC(C)(C)O)CC[C@H]2C`, the MIC in series [1] amounted to 200 µM (≈ 60.9 µg/mL).
`Cc1cc(O)c2c(c1)[C@H]([C@@H](C)CCC(O)C(C)(C)N=[N+]=[N-])CC[C@H]2C` (stereo partly specified) yielded an MIC in series [1] of 181 µM (≈ 62.5 µg/mL). Also, the midpoint of cytotoxicity in series [2], the CC50 at 48 h, lay at 231 µM. Further, in series [3], the “Selectivity Index” value came out at 1.3.
In series [1], `Cc1cc(O)c2c(c1)[C@H]([C@@H](C)CCC(N=[N+]=[N-])C(C)(C)O)CC[C@H]2C` (stereo partly specified) came in with an MIC of 90 µM (≈ 31.1 µg/mL). Besides, in series [2], it took 127 µM to reach half-maximal cytotoxicity (CC50 at 48 h). Further, in series [3], the “Selectivity Index” value is given as 1.4.
The like results for `Cc1cc(O)c2c(c1)[C@H]([C@@H](C)CCC(O)C(C)(C)N)CC[C@H]2C` (stereo partly specified) were, in that order, 98 µM (≈ 31.3 µg/mL), 141 µM and 1.4.
In turn, `Cc1cc(O)c2c(c1)[C@H]([C@@H](C)CCC(N)C(C)(C)O)CC[C@H]2C` (stereo partly specified) returned an MIC in series [1] of 98 µM (≈ 31.3 µg/mL). Moreover, the midpoint of cytotoxicity in series [2], the CC50 at 48 h, lay at 158 µM. Further, the “Selectivity Index” value in series [3] came to 1.6.
For `C/C(=C\CC[C@H](C)[C@@H]1CC[C@@H](C)c2c(O)cc(C)cc21)CO`, the lowest concentration to inhibit growth in series [1] (MIC) was 25.8 µM (≈ 7.8 µg/mL). In series [2], this compound displayed a CC50 at 48 h of 132 µM. The “Selectivity Index” value in series [3] is 5.1.
The like results for `C/C(C=O)=C\CC[C@H](C)[C@@H]1CC[C@@H](C)c2c(O)cc(C)cc21` were, in that order, 25.8 µM (≈ 7.75 µg/mL), 116 µM and 4.5.
Turning to `CCCCOc1cc(C)cc2c1[C@H](C)CC[C@H]2[C@@H](C)CCC=C(C)C`, the MIC in series [1] is more than 200 µM.
Same read-out and setting: to `CCCCCCOc1cc(C)cc2c1[C@H](C)CC[C@H]2[C@@H](C)CCC=C(C)C` belongs more than 200 µM; to `CC(C)=CCC[C@H](C)[C@@H]1CC[C@@H](C)c2c(OCc3ccc(Cl)cc3)cc(C)cc21`, more than 200 µM.
Take `CC(C)=CCC[C@H](C)[C@@H]1CC[C@@H](C)c2c(OCc3ccc([N+](=O)[O-])cc3)cc(C)cc21`: the MIC in series [1] is more than 200 µM.
On the same count and under the same terms, the same measure for `CC(C)=CCC[C@H](C)[C@@H]1CC[C@@H](C)c2c(OCc3cc([N+](=O)[O-])cc([N+](=O)[O-])c3)cc(C)cc21`: more than 200 µM; for `CC(C)=CCC[C@H](C)[C@@H]1CC[C@@H](C)c2c(OCCCCBr)cc(C)cc21`: more than 200 µM; for `CC(C)=CCC[C@H](C)[C@@H]1CC[C@@H](C)c2c(OCCCCOc3cc(C)cc4c3[C@H](C)CC[C@H]4[C@@H](C)CCC=C(C)C)cc(C)cc21`: 200 µM (≈ 125 µg/mL).
As to `CC(C)=CCC[C@H](C)[C@@H]1CC[C@@H](C)c2c(OCCCCCCBr)cc(C)cc21`, the MIC in series [1] was more than 200 µM.
On the same count and under the same terms, the same measure for `CC(C)=CCC[C@H](C)[C@@H]1CC[C@@H](C)c2c(OCCCCCCOc3cc(C)cc4c3[C@H](C)CC[C@H]4[C@@H](C)CCC=C(C)C)cc(C)cc21`: 190 µM (≈ 124 µg/mL); for `CC(C)=CCC[C@H](C)[C@@H]1CC[C@@H](C)c2c(OC(=O)c3ccc([N+](=O)[O-])cc3)cc(C)cc21`: more than 200 µM; for `CC(C)=CCC[C@H](C)[C@@H]1CC[C@@H](C)c2c(OC(=O)c3ccco3)cc(C)cc21`: more than 200 µM.
For `CC(C)=CCC[C@H](C)[C@@H]1CC[C@@H](C)c2c(O)cc(C)c(Cc3cc([N+](=O)[O-])cc([N+](=O)[O-])c3)c21`, the MIC in series [1] worked out at 17.2 µM (≈ 8.03 µg/mL). In series [2], this compound registered a CC50 at 48 h of more than 770 µM. The “Selectivity Index” value in series [3] is on record as more than 45.
Consider `Cc1cc(O)c2c(c1)[C@H]([C@@H](C)CCC1OC1(C)C)CC[C@H]2C` (mixture of isomers), for which, in series [1], it took 103 µM to inhibit growth (MIC). Also, in series [2], it took 661 µM to reach half-maximal cytotoxicity (CC50 at 48 h). Besides, the “Selectivity Index” value in series [3] is listed as 6.4.
As to `CC[C@@H](CO)NCCN[C@@H](CC)CO` [ETHAMBUTOL], in series [1], the MIC turned out to be 7.5 µM (≈ 1.53 µg/mL). In addition, in series [2], the CC50 at 48 h was more than 500 µM. Moreover, the “Selectivity Index” value in series [3] is more than 67.
In series [1], `COc1cc(C)cc2c1[C@H](C)CC[C@H]2[C@@H](C)CCC=C(C)C` [LEUBETHANOL METHYL ETHER] came in with an MIC of more than 200 µM.
In the case of `CC(C)=CCC[C@H](C)[C@@H]1CC[C@@H](C)c2c(O)cc(C)cc21` [LEUBETHANOL], in series [1], the MIC came to 25.1 µM (≈ 7.19 µg/mL). Further, the midpoint of cytotoxicity in series [2], the CC50 at 48 h, lay at 123 µM. In series [3], the “Selectivity Index” value is listed as 4.9.
For `CC(=O)Oc1cc(C)cc2c1[C@H](C)CC[C@H]2[C@@H](C)CCC=C(C)C` [LEUBETHANYL ACETATE], the MIC in series [1] was 48.7 µM. This compound also registered a CC50 at 48 h in series [2] of more than 1100 µM. Besides, the “Selectivity Index” value in series [3] is listed as more than 22.6.
In turn, `CC(C)=CCC[C@H](C)[C@@H]1CC[C@@H](C)c2c(OC(=O)c3ccccc3)cc(C)cc21` [LEUBETHANYL BENZOATE] came in with an MIC in series [1] of more than 200 µM.
Same read-out and setting: to `CCCCCC(=O)Oc1cc(C)cc2c1[C@H](C)CC[C@H]2[C@@H](C)CCC=C(C)C` [LEUBETHANYL HEXANOATE] belongs more than 200 µM.
